{"source": "ChEMBL document CHEMBL1828563", "about": "“Synthesis and biological evaluation of 3-(1H-imidazol- and triazol-1-yl)-2,2-dimethyl-3-[4-(naphthalen-2-ylamino)phenyl]propyl derivatives as small molecule inhibitors of retinoic acid 4-hydroxylase (CYP26)” (J Med Chem, 2011)", "key": {"Cytochrome P450 26A1 [1]": {"biological_target": "T1, Cytochrome P450 26A1 (Homo sapiens, UniProt O43174)", "T1 sequence (O43174 whole entry)": "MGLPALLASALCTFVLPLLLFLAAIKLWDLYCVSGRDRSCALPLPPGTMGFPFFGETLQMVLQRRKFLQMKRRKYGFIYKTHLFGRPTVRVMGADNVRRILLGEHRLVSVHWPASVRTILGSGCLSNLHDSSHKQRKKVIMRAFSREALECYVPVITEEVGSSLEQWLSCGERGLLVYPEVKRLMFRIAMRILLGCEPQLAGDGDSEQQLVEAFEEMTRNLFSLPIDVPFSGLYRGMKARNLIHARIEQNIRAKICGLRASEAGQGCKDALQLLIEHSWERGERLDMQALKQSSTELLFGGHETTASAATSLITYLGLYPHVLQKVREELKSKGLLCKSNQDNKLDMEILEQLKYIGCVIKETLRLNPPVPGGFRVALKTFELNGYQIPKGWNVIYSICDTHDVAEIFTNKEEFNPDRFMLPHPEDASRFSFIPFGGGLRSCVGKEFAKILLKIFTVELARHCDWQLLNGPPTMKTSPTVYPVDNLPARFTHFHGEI", "assay": "Inhibition of human CYP26A1 assessed using [11,12-3H]ATRA as substrate by scintillation counting", "summary_of_the_method": "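CYP26 source: microsomes from MCF-7 cells pretreated 24 h with ATRA to induce CYP26, isolated by differential centrifugation. 50 μg microsomal protein in 50 mM Tris pH 7.4, 150 mM KCl, 10 mM MgCl₂, 0.02% BSA, 2 mM NADPH, 10 nM ATRA plus 0.1 μCi ³H-ATRA. Inhibitor 1–1000 nM, 1 h at 37 °C. Acetonitrile quench, retinoids resolved on C18 HPLC.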"}, "SH-SY5Y": {"test_system": "SH-SY5Y", "assay": "Increase in CYP26A1 mRNA expression in human SH-SY5Y cells at 1 uM after 72 hrs by RT-PCR analysis in the presence of 0.1 uM all-trans-retinoic acid", "assay_type": "functional", "summary_of_the_method": "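SH-SY5Y cells grown in RPMI 1640 with 10% FCS and 2 mM L-glutamine. Treated 72 h with 0.1 μM ATRA plus inhibitor at 1 μM; inhibitors in ethanol diluted in medium. Total RNA reverse transcribed for TaqMan real-time PCR of CYP26A1, normalized to β-actin. Fold increase relative to cells given […]; mean ± SD, n = 6.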"}, "Cytochrome P450 2C19": {"biological_target": "Cytochrome P450 2C19 (Homo sapiens, UniProt P33261)", "sequence (P33261 whole entry)": "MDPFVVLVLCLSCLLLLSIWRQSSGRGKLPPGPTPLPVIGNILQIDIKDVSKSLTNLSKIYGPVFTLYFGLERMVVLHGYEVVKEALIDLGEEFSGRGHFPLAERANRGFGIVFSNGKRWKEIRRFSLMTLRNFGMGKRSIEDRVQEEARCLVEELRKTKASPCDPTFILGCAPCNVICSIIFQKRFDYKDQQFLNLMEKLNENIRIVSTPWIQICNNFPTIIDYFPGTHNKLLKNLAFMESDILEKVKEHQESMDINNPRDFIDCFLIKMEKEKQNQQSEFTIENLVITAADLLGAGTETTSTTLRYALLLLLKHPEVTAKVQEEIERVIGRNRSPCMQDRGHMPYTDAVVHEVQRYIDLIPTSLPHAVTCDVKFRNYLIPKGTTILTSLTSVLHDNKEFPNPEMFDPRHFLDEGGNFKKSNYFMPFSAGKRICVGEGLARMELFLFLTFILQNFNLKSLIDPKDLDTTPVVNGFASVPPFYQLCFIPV", "assay": "Inhibition of CYP2C19 in human liver microsomes", "assay_type": "ADME, Microsome"}, "CYP1A2": {"biological_target": "T2, CYP1A2 (Homo sapiens, UniProt P05177)", "T2 sequence (P05177 whole entry)": "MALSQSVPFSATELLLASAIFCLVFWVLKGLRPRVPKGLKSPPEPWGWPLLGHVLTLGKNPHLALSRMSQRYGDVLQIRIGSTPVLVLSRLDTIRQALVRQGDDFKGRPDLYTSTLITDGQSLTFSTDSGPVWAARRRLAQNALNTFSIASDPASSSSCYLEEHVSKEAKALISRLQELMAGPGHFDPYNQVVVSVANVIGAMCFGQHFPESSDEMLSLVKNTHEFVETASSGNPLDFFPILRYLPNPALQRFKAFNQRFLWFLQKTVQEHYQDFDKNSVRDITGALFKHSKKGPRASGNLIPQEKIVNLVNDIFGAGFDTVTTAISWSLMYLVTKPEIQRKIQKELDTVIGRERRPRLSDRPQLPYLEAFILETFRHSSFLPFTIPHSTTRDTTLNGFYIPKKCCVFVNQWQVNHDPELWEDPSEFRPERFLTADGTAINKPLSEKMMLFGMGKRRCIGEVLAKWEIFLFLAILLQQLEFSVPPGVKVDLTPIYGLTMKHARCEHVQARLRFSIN", "assay": "Inhibition of CYP1A2 in human liver microsomes at 0.4 uM", "assay_type": "ADME, Microsome"}, "[2]": {"assay": "Half-life in human liver microsomes", "assay_type": "ADME, Microsome"}, "CYP3A4": {"biological_target": "CYP3A4 (Homo sapiens, UniProt P08684)", "sequence (P08684 whole entry)": "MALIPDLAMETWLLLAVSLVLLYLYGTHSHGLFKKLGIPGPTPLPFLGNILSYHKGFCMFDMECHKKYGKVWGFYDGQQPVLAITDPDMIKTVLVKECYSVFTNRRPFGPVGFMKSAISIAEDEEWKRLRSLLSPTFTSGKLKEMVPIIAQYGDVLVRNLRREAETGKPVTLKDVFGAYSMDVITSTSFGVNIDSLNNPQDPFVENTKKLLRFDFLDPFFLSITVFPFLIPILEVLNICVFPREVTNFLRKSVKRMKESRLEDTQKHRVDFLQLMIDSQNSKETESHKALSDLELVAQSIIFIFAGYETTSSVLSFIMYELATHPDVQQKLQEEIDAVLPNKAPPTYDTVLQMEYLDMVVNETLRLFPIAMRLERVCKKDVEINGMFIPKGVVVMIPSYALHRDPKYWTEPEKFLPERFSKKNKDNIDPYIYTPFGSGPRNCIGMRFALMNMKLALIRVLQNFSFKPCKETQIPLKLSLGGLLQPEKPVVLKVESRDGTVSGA", "assay": "Inhibition of CYP3A4 in human liver microsomes at 0.4 uM", "assay_type": "ADME, Microsome"}, "CYP2D6": {"biological_target": "CYP2D6 (Homo sapiens, UniProt P10635)", "sequence (P10635 whole entry)": "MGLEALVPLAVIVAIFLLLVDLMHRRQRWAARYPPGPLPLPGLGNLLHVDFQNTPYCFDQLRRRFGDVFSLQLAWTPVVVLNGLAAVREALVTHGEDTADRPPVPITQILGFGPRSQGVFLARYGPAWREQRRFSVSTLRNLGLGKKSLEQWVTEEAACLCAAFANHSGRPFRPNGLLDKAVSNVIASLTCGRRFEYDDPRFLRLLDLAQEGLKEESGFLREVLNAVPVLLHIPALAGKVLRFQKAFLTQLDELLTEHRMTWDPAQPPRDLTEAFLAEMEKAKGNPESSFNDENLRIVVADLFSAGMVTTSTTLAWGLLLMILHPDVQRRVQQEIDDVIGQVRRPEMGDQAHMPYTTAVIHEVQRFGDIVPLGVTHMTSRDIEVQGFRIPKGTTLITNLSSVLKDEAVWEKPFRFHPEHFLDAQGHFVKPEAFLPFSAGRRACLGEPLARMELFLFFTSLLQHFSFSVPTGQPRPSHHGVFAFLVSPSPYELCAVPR", "assay": "Inhibition of CYP2D6 in human liver microsomes at 0.4 uM", "assay_type": "ADME, Microsome"}, "CYP2C19": {"biological_target": "CYP2C19 (Homo sapiens, UniProt P33261)", "sequence (P33261 whole entry)": "as the sequence (P33261 whole entry) above", "assay": "Inhibition of CYP2C19 in human liver microsomes at 0.4 uM", "assay_type": "ADME, Microsome"}, "CYP2C9": {"biological_target": "CYP2C9 (Homo sapiens, UniProt P11712)", "sequence (P11712 whole entry)": "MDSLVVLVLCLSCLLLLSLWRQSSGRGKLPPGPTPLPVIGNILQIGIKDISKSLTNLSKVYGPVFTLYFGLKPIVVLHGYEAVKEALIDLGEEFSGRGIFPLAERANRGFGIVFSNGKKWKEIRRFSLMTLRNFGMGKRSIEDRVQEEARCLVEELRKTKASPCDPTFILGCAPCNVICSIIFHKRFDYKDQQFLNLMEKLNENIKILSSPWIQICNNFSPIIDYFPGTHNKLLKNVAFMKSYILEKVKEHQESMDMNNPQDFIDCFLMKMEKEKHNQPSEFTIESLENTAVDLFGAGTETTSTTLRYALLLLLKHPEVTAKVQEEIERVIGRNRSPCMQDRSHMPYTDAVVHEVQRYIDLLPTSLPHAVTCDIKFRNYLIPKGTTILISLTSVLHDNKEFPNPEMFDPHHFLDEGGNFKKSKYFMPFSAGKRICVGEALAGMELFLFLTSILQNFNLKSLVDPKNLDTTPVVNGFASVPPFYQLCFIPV", "assay": "Inhibition of CYP2C9 in human liver microsomes at 0.4 uM", "assay_type": "ADME, Microsome"}, "Cytochrome P450 1A2": {"biological_target": "T3, Cytochrome P450 1A2 (Homo sapiens, UniProt P05177)", "T3 sequence (P05177 whole entry)": "T2 sequence (P05177 whole entry)", "assay": "Inhibition of CYP1A2 in human liver microsomes", "assay_type": "ADME, Microsome"}, "Cytochrome P450 3A4": {"biological_target": "Cytochrome P450 3A4 (Homo sapiens, UniProt P08684)", "sequence (P08684 whole entry)": "as the sequence (P08684 whole entry) above", "assay": "Inhibition of CYP3A4 in human liver microsomes", "assay_type": "ADME, Microsome"}, "Cytochrome P450 26A1 [3]": {"biological_target": "T1, Cytochrome P450 26A1", "assay": "Inhibition of CYP26 in human MCF-7 cell microsomes"}, "Cytochrome P450 2D6": {"biological_target": "Cytochrome P450 2D6 (Homo sapiens, UniProt P10635)", "sequence (P10635 whole entry)": "as the sequence (P10635 whole entry) above", "assay": "Inhibition of CYP2D6 in human liver microsomes", "assay_type": "ADME, Microsome"}, "Cytochrome P450 2C9": {"biological_target": "Cytochrome P450 2C9 (Homo sapiens, UniProt P11712)", "sequence (P11712 whole entry)": "as the sequence (P11712 whole entry) above", "assay": "Inhibition of CYP2C9 in human liver microsomes", "assay_type": "ADME, Microsome"}}, "note": "Active and inactive are the calls of the source. The rule behind the calls is not given here."}
{"smiles": "CC(C)(C(=O)OCc1ccccc1)C(c1ccc(Nc2ccc3ccccc3c2)cc1)n1ccnc1", "note": "(stereo unspecified)", "values": [{"measurement": "IC50", "setting": "Cytochrome P450 26A1 [1]", "value": 400, "unit": "nM"}]}
{"smiles": "COc1ccc2cc(Nc3ccc(C(n4ccnc4)C(C)(C)CO)cc3)ccc2c1", "note": "(stereo unspecified)", "values": [{"measurement": "fold change (FC)", "setting": "SH-SY5Y", "value": 3.7}, {"measurement": "IC50", "setting": "Cytochrome P450 26A1 [1]", "value": 40, "unit": "nM"}]}
{"smiles": "CC(C)(C(=O)O)C(c1ccc(Nc2ccc3ccccc3c2)cc1)n1ccnc1", "note": "(stereo unspecified)", "values": [{"measurement": "IC50", "setting": "Cytochrome P450 26A1 [1]", "value": 300, "unit": "nM"}]}
{"smiles": "COC(=O)C(C)(C)C(c1ccc(Nc2ccc3ccccc3c2)cc1)n1cncn1", "note": "(stereo unspecified)", "values": [{"measurement": "IC50", "setting": "Cytochrome P450 2C19", "value": 3140, "unit": "nM"}, {"measurement": "fold change (FC)", "setting": "SH-SY5Y", "value": 5.2}, {"measurement": "inhibition at 0.4 µM", "setting": "CYP1A2", "value": 10, "unit": "%"}, {"measurement": "half-life", "setting": "[2]", "value": 3.73, "unit": "h"}, {"measurement": "inhibition at 0.4 µM", "setting": "CYP3A4", "value": 22, "unit": "%"}, {"measurement": "inhibition at 0.4 µM", "setting": "CYP2D6", "value": -2, "unit": "%"}, {"measurement": "inhibition at 0.4 µM", "setting": "CYP2C19", "value": 16, "unit": "%"}, {"measurement": "inhibition at 0.4 µM", "setting": "CYP2C9", "value": 38, "unit": "%"}, {"measurement": "IC50", "setting": "Cytochrome P450 1A2", "value": 10900, "unit": "nM"}, {"measurement": "IC50", "setting": "Cytochrome P450 3A4", "value": 330, "unit": "nM"}, {"measurement": "IC50", "setting": "Cytochrome P450 26A1 [3]", "value": 0.3, "unit": "nM"}, {"measurement": "IC50", "setting": "Cytochrome P450 26A1 [1]", "value": 0.35, "unit": "nM"}, {"measurement": "IC50", "setting": "Cytochrome P450 2D6", "value": 1800, "unit": "nM"}, {"measurement": "IC50", "setting": "Cytochrome P450 2C9", "value": 21400, "unit": "nM"}]}
{"smiles": "CNC(=O)C(C)(C)C(c1ccc(Nc2ccc3ccccc3c2)cc1)n1cncn1", "note": "(stereo unspecified)", "values": [{"measurement": "IC50", "setting": "Cytochrome P450 26A1 [1]", "value": 350, "unit": "nM"}]}
{"smiles": "CC(C)OC(=O)C(C)(C)C(c1ccc(Nc2ccc3ccccc3c2)cc1)n1ccnc1", "note": "(stereo unspecified)", "values": [{"measurement": "IC50", "setting": "Cytochrome P450 26A1 [1]", "value": 290, "unit": "nM"}]}
{"smiles": "CCCCCOC(=O)C(C)(C)C(c1ccc(Nc2ccc3ccccc3c2)cc1)n1ccnc1", "note": "(stereo unspecified)", "values": [{"measurement": "IC50", "setting": "Cytochrome P450 26A1 [1]", "value": 140, "unit": "nM"}]}
{"smiles": "CC(C)(C(N)=O)C(c1ccc(Nc2ccc3ccccc3c2)cc1)n1ccnc1", "note": "(stereo unspecified)", "values": [{"measurement": "fold change (FC)", "setting": "SH-SY5Y", "value": 4.1}, {"measurement": "IC50", "setting": "Cytochrome P450 26A1 [1]", "value": 50, "unit": "nM"}]}
{"smiles": "CCOC(=O)C(C)(C)C(c1ccc(Nc2ccc3ccccc3c2)cc1)n1ccnc1", "note": "(stereo unspecified)", "values": [{"measurement": "fold change (FC)", "setting": "SH-SY5Y", "value": 5.8}, {"measurement": "inhibition at 0.4 µM", "setting": "CYP1A2", "value": 20, "unit": "%"}, {"measurement": "inhibition at 0.4 µM", "setting": "CYP3A4", "value": 61, "unit": "%"}, {"measurement": "inhibition at 0.4 µM", "setting": "CYP2D6", "value": 15, "unit": "%"}, {"measurement": "inhibition at 0.4 µM", "setting": "CYP2C19", "value": 30, "unit": "%"}, {"measurement": "inhibition at 0.4 µM", "setting": "CYP2C9", "value": 43, "unit": "%"}, {"measurement": "IC50", "setting": "Cytochrome P450 26A1 [1]", "value": 0.35, "unit": "nM"}]}
{"smiles": "CNC(=O)C(C)(C)C(c1ccc(Nc2ccc3ccccc3c2)cc1)n1ccnc1", "note": "(stereo unspecified)", "values": [{"measurement": "Activity", "setting": "SH-SY5Y", "value": "Active"}, {"measurement": "inhibition at 0.4 µM", "setting": "CYP1A2", "value": 15, "unit": "%"}, {"measurement": "inhibition at 0.4 µM", "setting": "CYP3A4", "value": 86, "unit": "%"}, {"measurement": "inhibition at 0.4 µM", "setting": "CYP2D6", "value": 13, "unit": "%"}, {"measurement": "inhibition at 0.4 µM", "setting": "CYP2C19", "value": 14, "unit": "%"}, {"measurement": "inhibition at 0.4 µM", "setting": "CYP2C9", "value": 45, "unit": "%"}, {"measurement": "IC50", "setting": "Cytochrome P450 26A1 [1]", "value": 12, "unit": "nM"}]}
{"smiles": "CCCCOC(=O)C(C)(C)C(c1ccc(Nc2ccc3ccccc3c2)cc1)n1ccnc1", "note": "(stereo unspecified)", "values": [{"measurement": "IC50", "setting": "Cytochrome P450 26A1 [1]", "value": 200, "unit": "nM"}]}
{"smiles": "CN(C)C(=O)C(C)(C)C(c1ccc(Nc2ccc3ccccc3c2)cc1)n1ccnc1", "note": "(stereo unspecified)", "values": [{"measurement": "inhibition at 0.4 µM", "setting": "CYP1A2", "value": 11, "unit": "%"}, {"measurement": "inhibition at 0.4 µM", "setting": "CYP3A4", "value": 95, "unit": "%"}, {"measurement": "inhibition at 0.4 µM", "setting": "CYP2D6", "value": 29, "unit": "%"}, {"measurement": "inhibition at 0.4 µM", "setting": "CYP2C19", "value": 21, "unit": "%"}, {"measurement": "inhibition at 0.4 µM", "setting": "CYP2C9", "value": 52, "unit": "%"}, {"measurement": "IC50", "setting": "Cytochrome P450 26A1 [1]", "value": 75, "unit": "nM"}]}
{"smiles": "CC(C)(C(=O)O)C(c1ccc(Nc2ccc3ccccc3c2)cc1)n1cncn1", "note": "(stereo unspecified)", "values": [{"measurement": "IC50", "setting": "Cytochrome P450 26A1 [1]", "value": "> 1000", "unit": "nM"}]}
{"smiles": "c1ccc(C(c2ccc(Nc3ccc4ccccc4c3)cc2)n2ccnc2)cc1", "note": "(stereo unspecified)", "values": [{"measurement": "IC50", "setting": "Cytochrome P450 26A1 [1]", "value": 500, "unit": "nM"}]}
{"smiles": "C[C@H]([C@@H](c1ccc(Nc2nc3ccccc3s2)cc1)n1ccnc1)N(C)C", "values": [{"measurement": "IC50", "setting": "Cytochrome P450 2C9", "value": 11000, "unit": "nM"}]}
{"smiles": "CC(C)NC(=O)C(C)(C)C(c1ccc(Nc2ccc3ccccc3c2)cc1)n1ccnc1", "note": "(stereo unspecified)", "values": [{"measurement": "IC50", "setting": "Cytochrome P450 26A1 [1]", "value": 120, "unit": "nM"}]}
{"smiles": "COC(=O)C(C)(C)C(c1ccc(Nc2ccc3ccccc3c2)cc1)n1ccnc1", "note": "(stereo unspecified)", "values": [{"measurement": "Activity", "setting": "SH-SY5Y", "value": "Active"}, {"measurement": "half-life", "setting": "[2]", "value": 5.02, "unit": "h"}, {"measurement": "IC50", "setting": "Cytochrome P450 2C9", "value": 8000, "unit": "nM"}]}
